Legend:
[1] = test system: pain / nociception; details: cited from earlier work
[2] = test system: DRG neurons from Mrg KO mice; experiment: Calcium imaging, DRG neurons from Mrg KO mice; format: cell-based, mouse; details: capsaicin 0.5 μM, positive control, after JHU58
Outline: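 Mrg KO mice: 845 kb chromosome 7 deletion covering 12 Mrg genes incl. MrgC11, backcrossed to C57BL/6 at least five generations. DRGs from 3–4-week-old mice were enzyme-dissociated at 37°C, plated on poly-D-lysine/laminin coverslips, and used within 24 h. Fura-2 AM loading for 30 min in the dark at room temperature; 340/380 nm ratio imaging; bath drug application; experimenter blinded to genotype.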

[3] = test system: rats (lower limbs); experiment: Motor paralysis after intrathecal injection; format: in vivo, rat; details: intrathecal lidocaine 400 μg/20 μl
[4] = test system: SNL rats (mechanical hypersensitivity); experiment: Paw withdrawal threshold; format: in vivo, rat; details: intrathecal FMRFamide 2 mM, 10 μl, n=7, 30 and 60 minutes
Outline: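 Male Sprague-Dawley rats (200–350 g) had the left L5 spinal nerve ligated with 6-0 silk and cut distally. They were tested 4–5 weeks later via an intrathecal PE-10 catheter inserted through the atlanto-occipital membrane, with compound diluted in saline. Ipsilateral plantar PWT was measured by the up-down method (von Frey 0.38–13.1 g, 4–6 s) using the Dixon formula. Tests ran in the morning, blinded.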

COc1cc(CNC(=O)CCCC/C=C/C(C)C)ccc1O [capsaicin]
Effect on pain, peripheral versus central application ([1]; capsaicin): induces burning pain in the periphery, but it inhibits pain when applied centrally
DRG neurons from Mrg KO mice with an increase in [Ca2+]i [2]: 32%

CCN(CC)CC(=O)Nc1c(C)cccc1C [lidocaine]
Motor paralysis of the lower limbs [3]: temporary motor paralysis of the lower limbs

FMRFamide
Mechanical hypersensitivity, ipsilateral PWT [4]: inhibited mechanical hypersensitivity in the ipsilateral hindpaw of SNL rats

γ^2-MSH
Effect on nociception (acute and inflammatory pain models) ([1]; systemic and intrathecal injections): produce pronociceptive effects in acute pain models and contribute to heat hyperalgesia in an inflammatory pain model
